{"source": "ChEMBL document CHEMBL1145465", "about": "“PhoU is a persistence switch involved in persister formation and tolerance to multiple antibiotics and stresses in Escherichia coli” (2007)", "format_in_all_cases": "functional", "key": {"Escherichia coli [1]": {"system": "Escherichia coli", "assay": "Antibacterial activity against Escherichia coli K12 PhoU wild type W3110 assessed as cell count in stationary phase at 3 ug/ml after 1 day", "summary_of_the_method": "(§1)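 Log-phase or stationary-phase cultures were exposed to ampicillin (100 μg/ml) or norfloxacin (3 μg/ml) in MOPS minimal medium, pH 5.0, at 37°C without shaking, for 5 h to 10 days. Aliquots were saline-washed and plated on LB for CFU/ml.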"}, "Escherichia coli [2]": {"system": "Escherichia coli", "assay": "Antibacterial activity against Escherichia coli K12 PhoU wild type W3110 assessed as cell count in log phase at 3 ug/ml after 3 days", "summary_of_the_method": "as §1"}, "Escherichia coli [3]": {"system": "Escherichia coli", "assay": "Antibacterial activity against Escherichia coli K12 mutant JHU313 containing plasmid PhoU at 2 ug/ml after 48 hrs by disc diffusion method", "summary_of_the_method": "(§2)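 Kirby-Bauer disc assay: log-phase LB culture was spread on LB agar for confluent growth. 7-mm nitrocellulose discs were soaked in antibiotic at the listed concentration and placed on the agar. After 48 h at 37°C, the diameter of the inhibition zone was measured in mm.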"}, "Escherichia coli [4]": {"system": "Escherichia coli", "assay": "Antibacterial activity against Escherichia coli K12 PhoU wild type W3110 assessed as cell count in log phase at 3 ug/ml after 1 week", "summary_of_the_method": "as §1"}, "Escherichia coli [5]": {"system": "Escherichia coli", "assay": "Antibacterial activity against Escherichia coli K12 containing PhoU mutant assessed as cell count in log phase at 3 ug/ml after 1 week", "summary_of_the_method": "as §1"}, "Escherichia coli [6]": {"system": "Escherichia coli", "assay": "Antibacterial activity against Escherichia coli K12 PhoU wild type W3110 after 16 hrs by serial dilution method", "details": "K12, 16 h", "summary_of_the_method": "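Serial twofold antibiotic dilutions in LB broth; log-phase inoculum 10⁶ to 10⁷ bacteria/ml; 16 h at 37°C. MIC was the lowest concentration with no visible growth. MBC was the concentration giving a 100-fold CFU drop below the seeded inoculum.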"}, "Escherichia coli [7]": {"system": "Escherichia coli", "assay": "Antibacterial activity against Escherichia coli K12 mutant JHU313 after 16 hrs by serial dilution method", "details": "K12, 16 h", "summary_of_the_method": "(§3)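 Twofold serial antibiotic dilutions in LB broth were seeded with 10⁶–10⁷ bacteria/ml from log-phase culture and incubated 16 h at 37°C. MIC was taken as the lowest concentration with no visible growth. MBC was taken as the concentration giving a 100-fold CFU drop from the inoculum.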"}, "Escherichia coli [8]": {"system": "Escherichia coli", "assay": "Antibacterial activity against Escherichia coli K12 mutant JHU313 containing plasmid PhoU after 16 hrs by serial dilution method", "details": "K12, 16 h", "summary_of_the_method": "as §3"}, "Escherichia coli [9]": {"system": "Escherichia coli", "assay": "Antibacterial activity against Escherichia coli K12 mutant JHU313 containing plasmid vector after 16 hrs by serial dilution method", "details": "K12, 16 h", "summary_of_the_method": "as §3"}, "Escherichia coli [10]": {"system": "Escherichia coli", "assay": "Antibacterial activity against Escherichia coli K12 mutant JHU313 containing plasmid PhoU at 0.5 ug/ml after 48 hrs by disc diffusion method", "summary_of_the_method": "as §2"}, "Escherichia coli [11]": {"system": "Escherichia coli", "assay": "Antibacterial activity against Escherichia coli K12 mutant JHU313 containing plasmid vector at 0.5 ug/ml after 48 hrs by disc diffusion method", "summary_of_the_method": "as §2"}, "Escherichia coli [12]": {"system": "Escherichia coli", "assay": "Antibacterial activity against Escherichia coli K12 PhoU wild type W3110 assessed as cell count in log phase at 3 ug/ml after 5 hrs", "summary_of_the_method": "as §1"}, "Escherichia coli [13]": {"system": "Escherichia coli", "assay": "Antibacterial activity against Escherichia coli K12 containing PhoU mutant assessed as cell count in log phase at 3 ug/ml after 5 hrs", "summary_of_the_method": "as §1"}, "Escherichia coli [14]": {"system": "Escherichia coli", "assay": "Antibacterial activity against Escherichia coli K12 containing deletion deltaphoU mutant assessed as cell count in log phase at 3 ug/ml after 5 hrs", "summary_of_the_method": "(§4)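 Log-phase or stationary-phase cultures of the ΔphoU deletion mutant (Datsenko–Wanner construction) were exposed to norfloxacin 3 μg/ml in MOPS minimal medium, pH 5.0, at 37°C without shaking, for up to 10 days. Sampled aliquots were washed in saline and plated on LB agar for CFU/ml.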"}, "Escherichia coli [15]": {"system": "Escherichia coli", "assay": "Antibacterial activity against Escherichia coli K12 containing deletion deltaphoU mutant assessed as cell count in stationary phase at 3 ug/ml after 5 hrs", "summary_of_the_method": "as §4"}, "Escherichia coli [16]": {"system": "Escherichia coli", "assay": "Antibacterial activity against Escherichia coli K12 PhoU wild type W3110 at 6 ug/ml after 48 hrs by disc diffusion method", "summary_of_the_method": "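Kirby-Bauer disc assay. Log-phase LB culture (10⁸ bacteria) was spread for confluent growth on LB agar. 7 mm nitrocellulose discs soaked in antibiotic at the listed concentrations were laid on the agar. Inhibition zone diameter (mm) was measured after 48 h at 37°C.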"}, "Escherichia coli [17]": {"system": "Escherichia coli", "assay": "Antibacterial activity against Escherichia coli K12 PhoU wild type W3110 at 1.5 ug/ml after 48 hrs by disc diffusion method", "summary_of_the_method": "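Kirby-Bauer disc assay. Log-phase LB broth culture (10⁸ bacteria) was spread on LB agar for confluent growth. 7 mm nitrocellulose discs soaked in antibiotic solution at the listed concentration were placed on the agar. Inhibition zone diameter (mm) was measured after 48 h at 37°C.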"}, "Escherichia coli [18]": {"system": "Escherichia coli", "assay": "Antibacterial activity against Escherichia coli K12 mutant JHU313 containing plasmid vector at 1.5 ug/ml after 48 hrs by disc diffusion method", "summary_of_the_method": "as §2"}, "Escherichia coli [19]": {"system": "Escherichia coli", "assay": "Antibacterial activity against Escherichia coli K12 PhoU wild type W3110 assessed as cell count in log phase at 100 ug/ml after 1 day", "summary_of_the_method": "(§5)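 Log-phase or stationary-phase cultures exposed to ampicillin 100 μg/ml in MOPS minimal medium (pH 5.0) at 37°C without shaking, for 5 h up to 10 days. Aliquots were taken at each time point, washed in saline and plated on LB plates for viable CFU/ml.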"}, "Escherichia coli [20]": {"system": "Escherichia coli", "assay": "Antibacterial activity against Escherichia coli K12 PhoU wild type W3110 assessed as cell count in stationary phase at 100 ug/ml after 1 day", "summary_of_the_method": "as §5"}, "Escherichia coli [21]": {"system": "Escherichia coli", "assay": "Antibacterial activity against Escherichia coli K12 PhoU wild type W3110 assessed as cell count in log phase at 100 ug/ml after 5 days", "summary_of_the_method": "as §5"}, "Escherichia coli [22]": {"system": "Escherichia coli", "assay": "Antibacterial activity against Escherichia coli K12 containing deletion deltaphoBR mutant assessed as cell count in log phase at 100 ug/ml after 24 hrs", "summary_of_the_method": "(§6)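 Deletion mutants were made by the Datsenko–Wanner method. Log-phase or stationary-phase cultures were exposed to ampicillin at 100 μg/ml. CFU/ml was determined at the start and after 5, 24 and 72 h of exposure.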"}, "Escherichia coli [23]": {"system": "Escherichia coli", "assay": "Antibacterial activity against Escherichia coli K12 PhoU wild type W3110 assessed as cell count in stationary phase at 100 ug/ml after 1 week", "summary_of_the_method": "as §5"}, "Escherichia coli [24]": {"system": "Escherichia coli", "assay": "Antibacterial activity against Escherichia coli K12 PhoU wild type W3110 assessed as cell count in log phase at 100 ug/ml after 10 days", "summary_of_the_method": "as §1"}, "Escherichia coli [25]": {"system": "Escherichia coli", "assay": "Antibacterial activity against Escherichia coli K12 containing deletion deltaphoR mutant assessed as cell count in log phase at 100 ug/ml after 5 hrs", "summary_of_the_method": "(§7)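 Wild-type W3110-derived deletion mutants were made by the Datsenko–Wanner method. Log-phase or stationary-phase cultures were exposed to ampicillin 100 μg/ml in MOPS minimal medium at pH 5.0, at 37°C without shaking. Aliquots were taken at set times, washed in saline and plated on LB for viable CFU/ml.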"}, "Escherichia coli [26]": {"system": "Escherichia coli", "assay": "Antibacterial activity against Escherichia coli K12 containing deletion deltaphoR mutant assessed as cell count in stationary phase at 100 ug/ml after 5 hrs", "summary_of_the_method": "as §7"}, "Escherichia coli [27]": {"system": "Escherichia coli", "assay": "Antibacterial activity against Escherichia coli K12 containing deletion deltaphoBR mutant assessed as cell count in log phase at 100 ug/ml after 5 hrs", "summary_of_the_method": "as §6"}, "Escherichia coli [28]": {"system": "Escherichia coli", "assay": "Antibacterial activity against Escherichia coli K12 containing deletion deltahipA mutant assessed as cell count in log phase at 100 ug/ml after 5 hrs", "summary_of_the_method": "as §6"}}}
{"molecule": "CCn1cc(C(=O)O)c(=O)c2cc(F)c(N3CCNCC3)cc21", "note": "[NORFLOXACIN]", "values": [{"measurement": "CFU", "setting": "Escherichia coli [1]", "result": "4 10^9/ml"}, {"measurement": "CFU", "setting": "Escherichia coli [2]", "result": "5 10^4/ml"}, {"measurement": "inhibition zone (IZ)", "setting": "Escherichia coli [3]", "result": 35, "unit": "mm"}, {"measurement": "CFU", "setting": "Escherichia coli [4]", "result": 0, "unit": "mL⁻¹"}, {"measurement": "CFU", "setting": "Escherichia coli [5]", "result": 0, "unit": "mL⁻¹"}, {"measurement": "MBC", "setting": "Escherichia coli [6]", "result": 1, "unit": "mg/L"}, {"measurement": "MIC", "setting": "Escherichia coli [6]", "result": 0.5, "unit": "mg/L"}, {"measurement": "MBC", "setting": "Escherichia coli [7]", "result": 0.5, "unit": "mg/L"}, {"measurement": "MIC", "setting": "Escherichia coli [7]", "result": 0.125, "unit": "mg/L"}, {"measurement": "MBC", "setting": "Escherichia coli [8]", "result": 1, "unit": "mg/L"}, {"measurement": "MIC", "setting": "Escherichia coli [8]", "result": 0.5, "unit": "mg/L"}, {"measurement": "MBC", "setting": "Escherichia coli [9]", "result": 0.5, "unit": "mg/L"}, {"measurement": "MIC", "setting": "Escherichia coli [9]", "result": 0.125, "unit": "mg/L"}, {"measurement": "inhibition zone (IZ)", "setting": "Escherichia coli [10]", "result": 31, "unit": "mm"}, {"measurement": "inhibition zone (IZ)", "setting": "Escherichia coli [11]", "result": 35, "unit": "mm"}, {"measurement": "CFU", "setting": "Escherichia coli [12]", "result": "1 10^8/ml"}, {"measurement": "CFU", "setting": "Escherichia coli [13]", "result": "2 10^7/ml"}, {"measurement": "CFU", "setting": "Escherichia coli [14]", "result": "5 10^7/ml"}, {"measurement": "CFU", "setting": "Escherichia coli [15]", "result": "6 10^8/ml"}]}
{"molecule": "CC1(C)S[C@@H]2[C@H](NC(=O)[C@H](N)c3ccccc3)C(=O)N2[C@H]1C(=O)O", "note": "[AMPICILLIN]", "values": [{"measurement": "inhibition zone (IZ)", "setting": "Escherichia coli [16]", "result": 25, "unit": "mm"}, {"measurement": "inhibition zone (IZ)", "setting": "Escherichia coli [17]", "result": 21, "unit": "mm"}, {"measurement": "inhibition zone (IZ)", "setting": "Escherichia coli [18]", "result": 27, "unit": "mm"}, {"measurement": "CFU", "setting": "Escherichia coli [19]", "result": 10, "unit": "mL⁻¹"}, {"measurement": "CFU", "setting": "Escherichia coli [20]", "result": "2 10^9/ml"}, {"measurement": "CFU", "setting": "Escherichia coli [21]", "result": 0, "unit": "mL⁻¹"}, {"measurement": "CFU", "setting": "Escherichia coli [22]", "result": "2 10^3/ml"}, {"measurement": "MBC", "setting": "Escherichia coli [6]", "result": 12.5, "unit": "mg/L"}, {"measurement": "MIC", "setting": "Escherichia coli [6]", "result": 3.1, "unit": "mg/L"}, {"measurement": "MBC", "setting": "Escherichia coli [7]", "result": 6.25, "unit": "mg/L"}, {"measurement": "MIC", "setting": "Escherichia coli [7]", "result": 1.5, "unit": "mg/L"}, {"measurement": "MBC", "setting": "Escherichia coli [8]", "result": 12.5, "unit": "mg/L"}, {"measurement": "MIC", "setting": "Escherichia coli [8]", "result": 3.1, "unit": "mg/L"}, {"measurement": "MBC", "setting": "Escherichia coli [9]", "result": 6.25, "unit": "mg/L"}, {"measurement": "MIC", "setting": "Escherichia coli [9]", "result": 1.5, "unit": "mg/L"}, {"measurement": "CFU", "setting": "Escherichia coli [23]", "result": "5 10^6/ml"}, {"measurement": "CFU", "setting": "Escherichia coli [24]", "result": 0, "unit": "mL⁻¹"}, {"measurement": "CFU", "setting": "Escherichia coli [25]", "result": "1 10^3/ml"}, {"measurement": "CFU", "setting": "Escherichia coli [26]", "result": "4 10^9/ml"}, {"measurement": "CFU", "setting": "Escherichia coli [27]", "result": "7 10^3/ml"}, {"measurement": "CFU", "setting": "Escherichia coli [28]", "result": "1 10^4/ml"}]}
